From PubChem BioAssay
Activity calls are given as the source filed them.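 How the source made its calls, unless noted: active means viability at or below 30% in both replicate assays; inconclusive means viability at or below 30% in just one of the two assays; inactive means the rest.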

Experiments:
[1] = reducers of endogenous Her2 protein level, primary screen, SKBR3 breast tumor cells, AlphaScreen, ATP viability (AID 461;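 active means Her2 level under about 52% in both replicate screens, with viability over 70% of control, limit read from the data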;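 on Her2 level: lower value means less Her2 protein in the cells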;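 on viability: percent of carrier control wells set as 100% viability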); details: 18-24 h, measured here: SKBR3 viability, ATP luminescence, at 10 µM
[2] = target: Receptor tyrosine-protein kinase erbB-2 (Homo sapiens) (UniProt P04626); assay: as above; details: 18-24 h, at 10 µM, stronger effect = lower value
Chain of Receptor tyrosine-protein kinase erbB-2 (Homo sapiens) (P04626 whole entry, looked up): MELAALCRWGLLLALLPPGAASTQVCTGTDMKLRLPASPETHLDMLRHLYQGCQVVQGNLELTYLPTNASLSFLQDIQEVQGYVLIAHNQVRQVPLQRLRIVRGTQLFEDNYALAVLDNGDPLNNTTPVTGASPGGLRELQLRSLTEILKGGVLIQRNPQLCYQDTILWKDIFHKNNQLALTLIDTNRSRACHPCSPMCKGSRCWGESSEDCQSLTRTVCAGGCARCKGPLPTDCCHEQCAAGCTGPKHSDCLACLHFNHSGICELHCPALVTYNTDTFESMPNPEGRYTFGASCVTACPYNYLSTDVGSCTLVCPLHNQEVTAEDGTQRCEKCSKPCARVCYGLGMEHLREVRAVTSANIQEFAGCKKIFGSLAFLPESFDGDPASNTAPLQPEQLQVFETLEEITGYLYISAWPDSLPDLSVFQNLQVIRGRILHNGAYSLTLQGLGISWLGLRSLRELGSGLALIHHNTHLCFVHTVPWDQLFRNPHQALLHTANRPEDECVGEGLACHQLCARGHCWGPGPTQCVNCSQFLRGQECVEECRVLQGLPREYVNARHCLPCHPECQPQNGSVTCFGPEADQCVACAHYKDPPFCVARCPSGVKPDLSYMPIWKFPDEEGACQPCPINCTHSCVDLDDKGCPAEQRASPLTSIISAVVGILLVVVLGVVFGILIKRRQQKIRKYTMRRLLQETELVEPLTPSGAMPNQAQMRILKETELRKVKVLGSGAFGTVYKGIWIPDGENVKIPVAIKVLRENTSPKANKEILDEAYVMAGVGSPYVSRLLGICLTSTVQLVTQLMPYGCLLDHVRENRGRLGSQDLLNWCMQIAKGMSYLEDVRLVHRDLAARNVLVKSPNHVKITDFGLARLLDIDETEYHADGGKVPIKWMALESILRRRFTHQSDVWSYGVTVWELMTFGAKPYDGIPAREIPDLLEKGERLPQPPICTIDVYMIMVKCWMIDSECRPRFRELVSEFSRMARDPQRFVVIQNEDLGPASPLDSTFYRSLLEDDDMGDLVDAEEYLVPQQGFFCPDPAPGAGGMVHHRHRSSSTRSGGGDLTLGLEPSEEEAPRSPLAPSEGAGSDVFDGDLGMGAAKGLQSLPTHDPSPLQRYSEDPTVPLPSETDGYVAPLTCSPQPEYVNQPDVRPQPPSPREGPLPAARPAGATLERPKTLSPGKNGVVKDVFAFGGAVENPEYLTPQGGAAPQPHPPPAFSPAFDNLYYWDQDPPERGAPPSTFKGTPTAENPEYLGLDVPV

[3] = SK-BR-3 cell growth inhibitors, pilot screen, 24 h, human (AID 572;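 active means viability at or below 10% of carrier control in both of two separate runs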;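 further: compound exposure lasted between 18 and 24 h rather than exactly 24 h; 100% = carrier-treated control wells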); details: SK-BR-3 viability, CellTiter-Glo luminescence, at 10 µM, stronger effect = lower value
[4] = HUVEC growth inhibition – cell-based, human, primary screen (AID 575); details: HUVEC proliferation, CellTiter-Glo luminescence, 72 h; at 10 µM; stronger effect = lower value;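 further: 100% = median of untreated cell wells with 0.1% DMSO on each plate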
Outline: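 System – primary HUVEC, no more than 12 passages · Medium – Low-serum (2% FBS) EBM, supplemented · Times – 72 h exposure, 37 °C, 5% CO2, 30 min RT equilibration · Measured by – luminescent ATP assay · Read-out – % viability relative to median vehicle-well signal on each plate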

[5] = growth inhibitors of H69AR lung tumor, primary screen, human, duplicate replicates (AID 580;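 active means viability at or under a set limit in both replicates, limit being median viability minus 3 SD, cut at about 48% in these data, passing the limit was not always enough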;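 further: 100% = mean luminescence of untreated wells and 0% = no signal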); details: H69AR lung tumor cells viability, ATP luminescence, 72 h; at 10 µM; stronger effect = lower value
[6] = reversal of MRP1-mediated doxorubicin resistance, pilot screen, H69AR cells, doxorubicin co-treatment (AID 601;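 active means viability loss from added drug above about 55%, and viability with drug at most 40%, in both replicates, limit read from the data, passing the limit was not always enough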); details: CellTiter-Glo, 72 h, at 10 µM; for differential viability (reversal): stronger effect = higher value
[7] = 384-well plate pilot, post-Golgi transport modulator project, inhibition of yeast transport mutant growth (AID 636; in the data active means inhibition above about 31%); details: absorbance 615 nm, about 18 h, stronger effect = higher value
[8] = growth suppression of yeast trafficking mutant, preliminary HTS, modulators of trafficking downstream of Golgi apparatus project, 1536-format plate, OD 615 nm (AID 637; in the data active means inhibition above about 30%); details: yeast transport mutant growth, absorbance 615 nm, 18 h; stronger effect = higher value
[9] = H69AR cells + 2 uM doxorubicin, measured here: viability with 2 uM doxorubicin, stronger effect = lower value
[10] = H69AR cells, compound alone cytotoxicity

Compound | viability [1] [%] | Her2 level [2] | viability [3] | viability [4] | viability [5] | differential viability (reversal) ([6]; H69AR cells + 2 uM doxorubicin) | viability [6, 9] [%] | viability [6, 10] [%] | inhibition [7] | inhibition [8]
COc1ccc(C(CNC(=O)c2cc(C)oc2C)N2CCOCC2)cc1 (stereo not given) | 126 | 96.5% (inactive) | 126% (inactive) | 91.6% (inactive) | 101% (inactive) | -9.67% (inactive) | 110 | 101 | -3.64% (inactive) | -0.32% (inactive)
COc1ccccc1NC(=O)C(O)C(O)C(=O)Nc1ccccc1OC (stereo not given) | 111 | 104% (inactive) | 111% (inactive) | 116% (inactive) | 96.1% (inactive) | 4.04% (inactive) | 92.1 | 96.1 | -7.43% (inactive) | -2.83% (inactive)
COc1ccc2c(c1)OC(O)(C(F)F)CC2=O (stereo not given) | 116 | 107% (inactive) | 116% (inactive) | 102% (inactive) | 93.5% (inactive) | 2.35% (inactive) | 91.2 | 93.5 | -1.04% (inactive) | -2% (inactive)
COc1ccccc1OCCCCNCCO | 95.5 | 116% (inactive) | 95.5% (inactive) | 92% (inactive) | 101% (inactive) | 12.6% (inactive) | 88.7 | 101 | -1.56% (inactive) | -7.83% (inactive)
CCOc1ccc2[nH]c(=O)c(CN(Cc3nnnn3CCc3ccccc3)CC3CCCO3)cc2c1 (stereo not given) | 78.5 | 89% (inactive) | 78.5% (inactive) | 90.6% (inactive) | 78.7% (inactive) | 21.2% (inactive) | 57.5 | 78.7 | -5.34% (inactive) | -11.6% (inactive)
CC1N=C2c3ccccc3N=C(SCc3cc(=O)n4cc(Cl)ccc4n3)N2C1=O (stereo not given) | 78.5 | 92.5% (inactive) | 78.5% (inactive) | 79.4% (inactive) | 76.1% (inactive) | -9.46% (inactive) | 85.6 | 76.1 | -4.87% (inactive) | -0.48% (inactive)
CCOc1ccc2nc(NC(=O)CSc3nnnn3C3CCCCC3)sc2c1 | 92 | 108% (inactive) | 92% (inactive) | 59.7% (inactive) | 63.5% (inactive) | 4.67% (inactive) | 58.8 | 63.5 | 9.08% (inactive) | -0.33% (inactive)
COc1ccc(S(=O)(=O)Nc2ccc(F)c(F)c2)cc1Cl | 74 | 82.5% (inactive) | 74% (inactive) | 90.4% (inactive) | 90.2% (inactive) | -2.64% (inactive) | 92.8 | 90.2 | -4.59% (inactive) | 4.26% (inactive)
COc1ccc2[nH]c(=O)c(CN(C(=O)c3cccnc3)c3ccccc3OC)cc2c1 | 104 | 97% (inactive) | 104% (inactive) | 90.8% (inactive) | 89.1% (inactive) | -2.19% (inactive) | 91.3 | 89.1 | -6% (inactive) | -0.16% (inactive)
Cc1cc(C)nc(N2CCC(C(=O)NCc3cccc(C(F)(F)F)c3)CC2)n1 | 104 | 100% (inactive) | 104% (inactive) | 76.6% (inactive) | 91.1% (inactive) | 4.94% (inactive) | 86.2 | 91.1 | -6.08% (inactive) | -2.33% (inactive)
CCOc1cc(C2C(C(=O)OC(C)C)=C(C)N=C3SCCC(=O)N32)ccc1OC(C)=O (stereo not given) | 93 | 78.5% (inactive) | 93% (inactive) | 96.5% (inactive) | 93.3% (inactive) | 3.33% (inactive) | 89.9 | 93.3 | -2.89% (inactive) | 2.18% (inactive)
O=C(Nc1ccc(N2CCOCC2)cc1)c1cccc(S(=O)(=O)N2CCCC2)c1 | 88.5 | 85% (inactive) | 88.5% (inactive) | 96.8% (inactive) | 98.4% (inactive) | 5.26% (inactive) | 93.1 | 98.4 | -5% (inactive) | -2% (inactive)
CCOC(=O)c1sc(C)c2c1NC(C)(c1cccs1)NC2=O (stereo not given) | 105 | 96.5% (inactive) | 105% (inactive) | 83.6% (inactive) | 82.5% (inactive) | -8.16% (inactive) | 90.6 | 82.5 | -1.73% (inactive) | -6.94% (inactive)
CCOC(=O)CSc1nc(C)c(C(=O)OCC)s1 | 89 | 93.5% (inactive) | 89% (inactive) | 105% (inactive) | 101% (inactive) | 3.4% (inactive) | 97.8 | 101 | 0.92% (inactive) | -4.68% (inactive)
CCOC(=O)CN1C(=O)C2(OCCCO2)c2ccccc21 | 99 | 109% (inactive) | 99% (inactive) | 99.7% (inactive) | 101% (inactive) | 11.1% (inactive) | 89.7 | 101 | -7.66% (inactive) | -11% (inactive)
CCOC(=O)Nc1ccc2c(c1)N(C(=O)CN(CC)CC)c1ccccc1C=C2 | 87.5 | 93% (inactive) | 87.5% (inactive) | 97.3% (inactive) | 91.4% (inactive) | 8.63% (inactive) | 82.8 | 91.4 | -4.61% (inactive) | 5.9% (inactive)
Cn1cccc1Cc1nnc(SCC(=O)Nc2ccccc2F)n1-c1ccc(F)cc1 | 87.5 | 99.5% (inactive) | 87.5% (inactive) | 103% (inactive) | 98.2% (inactive) | -2.87% (inactive) | 101 | 98.2 | -1.28% (inactive) | -6.5% (inactive)
COC(=O)c1ccccc1NC(=O)c1cc(-c2ccc(OC)c(OC)c2)on1 | 99 | 90.5% (inactive) | 99% (inactive) | 114% (inactive) | 77.8% (inactive) | 5.72% (inactive) | 72 | 77.8 | -7.57% (inactive) | -8% (inactive)
CC(=O)c1c(C)oc2ccc(NS(=O)(=O)c3ccc(O)c(C(=O)O)c3)cc12 | 92 | 78.5% (inactive) | 92% (inactive) | 105% (inactive) | 94% (inactive) | 3.09% (inactive) | 90.9 | 94 | -6.22% (inactive) | 0.79% (inactive)
CC1CCCN(C(=O)c2cc(F)c(F)cc2Cl)C1 (stereo not given) | 99 | 95.5% (inactive) | 99% (inactive) | 104% (inactive) | 89.2% (inactive) | -4.92% (inactive) | 94.1 | 89.2 | -4.93% (inactive) | -3.77% (inactive)
Cc1ccc2nc(SCC(=O)NCc3ccco3)c(C#N)cc2c1 | 90.5 | 88.5% (inactive) | 90.5% (inactive) | 82.3% (inactive) | 62.2% (inactive) | -7.5% (inactive) | 69.7 | 62.2 | -4.74% (inactive) | -3.27% (inactive)
COc1ccc(N2CCN(C(=O)CSc3nnc4n3C(C)(C)Cc3ccccc3-4)CC2)cc1 | 96 | 100% (inactive) | 96% (inactive) | 84.3% (inactive) | 88.7% (inactive) | -4.46% (inactive) | 93.1 | 88.7 | -5.79% (inactive) | -1.61% (inactive)
COc1ccc2cnn(-c3ccccc3)c(=O)c2c1OC | 98 | 91% (inactive) | 98% (inactive) | 126% (inactive) | 103% (inactive) | 18.2% (inactive) | 84.6 | 103 | -1.71% (inactive) | 1.64% (inactive)
Cc1nc(/N=C(\N)Nc2ccccc2)nc2ccccc12 | 91.5 | 67.5% (inactive) | 91.5% (inactive) | 74.5% (inactive) | 78.7% (inactive) | -21% (inactive) | 99.7 | 78.7 | -0.26% (inactive) | 10.5% (inactive)
COC(C)(C)c1cc(C(C)(C)C)nc(N)n1 | 107 | 109% (inactive) | 107% (inactive) | 86.2% (inactive) | 89.9% (inactive) | -1.34% (inactive) | 91.2 | 89.9 | -2.08% (inactive) | -4.75% (inactive)
CCOc1ccccc1NC(=O)N1CCCC1C(=O)Nc1nnc(CC)s1 (stereo not given) | 94 | 88% (inactive) | 94% (inactive) | 89.7% (inactive) | 109% (inactive) | 20% (inactive) | 88.8 | 109 | -5.95% (inactive) | -0.83% (inactive)
COc1cccc(OC)c1C(=O)Nc1cccc(C(C)=O)c1 | 103 | 99% (inactive) | 103% (inactive) | 98.8% (inactive) | 98.7% (inactive) | 6.47% (inactive) | 92.2 | 98.7 | -6.27% (inactive) | 0.48% (inactive)
Cc1c(C#N)sc2nc(-c3ccccc3)nc(N3CCCC3)c12 | 85.5 | 83% (inactive) | 85.5% (inactive) | 82.1% (inactive) | 77% (inactive) | -11.2% (inactive) | 88.1 | 77 | -3.59% (inactive) | -8% (inactive)
